# SENP1 inh = human SENP1 catalytic domain inhibitors, primary screen, biochemical, FRET, uHTS. inhibition, % at 10 µM. Sentrin-specific protease 1 (Homo sapiens), Q9P0U3. 0.21% of 360,000 active. recombinant SENP1 catalytic domain, CyPet-SUMO1-YPet FRET cleavage;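 active = inhibition at least 30% at 10 µM, raw YFP signal under a set limit, fluorescence ratio 0.5 to 1.5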;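 note: 0% = enzyme with DMSO and 100% = no enzyme wells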
# Target sequence (Q9P0U3 419-644 limits assumed): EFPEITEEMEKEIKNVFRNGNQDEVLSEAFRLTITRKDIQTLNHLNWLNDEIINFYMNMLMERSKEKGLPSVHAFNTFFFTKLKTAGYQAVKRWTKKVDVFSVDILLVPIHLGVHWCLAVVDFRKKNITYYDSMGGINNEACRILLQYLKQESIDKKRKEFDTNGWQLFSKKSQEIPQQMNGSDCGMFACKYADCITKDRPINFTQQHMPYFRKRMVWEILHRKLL
#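 Test system: recombinant human SENP1 catalytic domain, His6-tagged / Medium: pH 8 Tris buffer with EDTA, NaCl, BME, BSA, NP40, catalase / Also added: SUMO1 FRET substrate flanked by Cypet and Ypet, 25 nM / Times: 50 min reaction at room temperature / Signal: FRET, CFP and YFP emission / Control set: no-enzyme low control and enzyme-plus-DMSO high control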
# ATG4B inhibitor = ATG4B protease inhibitors, primary screen, biochemical, fluorescence, uHTS. inhibition, % at 8.33 µM. ATG4B cleavage of LC3-PLA2, NBD-HPC fluorescence, 1 h. 0.51% of 340,000 active; in the data active = inhibition above about 40%
# Target sequence (Q9Y4P1 whole entry, looked up): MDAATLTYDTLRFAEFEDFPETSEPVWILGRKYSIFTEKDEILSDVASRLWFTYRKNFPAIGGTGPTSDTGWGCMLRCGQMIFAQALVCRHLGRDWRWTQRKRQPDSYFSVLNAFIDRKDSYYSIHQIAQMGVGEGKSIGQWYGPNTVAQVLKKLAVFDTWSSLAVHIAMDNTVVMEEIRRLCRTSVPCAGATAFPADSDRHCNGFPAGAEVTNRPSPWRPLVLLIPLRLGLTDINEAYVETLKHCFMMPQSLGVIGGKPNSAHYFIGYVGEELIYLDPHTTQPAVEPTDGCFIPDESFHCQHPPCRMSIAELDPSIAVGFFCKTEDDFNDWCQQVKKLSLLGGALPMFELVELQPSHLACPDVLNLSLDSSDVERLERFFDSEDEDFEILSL
# NR3A LBD binder = binders of NR3A ligand-binding domain, primary screen, biophysical, differential scanning fluorimetry, uHTS; 2.5% of 340,000 active; Glutamate receptor ionotropic, NMDA 3A (GRIN3A) ligand-binding domain; Tm shift relative to glycine control, % at 25 µM; NR3A LBD differential scanning fluorimetry, Tm shift; 0% = protein alone, 100% = glycine-bound protein;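 active = melting temperature shift of at least 10% of the positive control shift, at one fixed dose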
# NadD block = inhibitors of S. aureus NadD, primary screen, biochemical, colorimetric, uHTS. AID 602399, 2012. inhibition, % at 20 µM. purified NadD enzyme, colorimetric absorbance read-out. Nicotinate-nucleotide adenylyltransferase NadD (Staphylococcus aureus N315). 0.78% of 360,000 active; in the data active = inhibition above about 26%
# UCH37 DUB inh = inhibitors of human UCH37 deubiquitinase, primary screen, biochemical, Ub-AMC cleavage, fluorescence | purified proteasome/UCH37 | inhibition, % (test concentration not listed) | 0.33% of 330,000 active;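 active = mean inhibition over replicate wells above about 20%, limit read from the data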;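 note: 0% = compound-free wells with enzyme and 100% = wells lacking proteasome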
#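 Schedule: 30 min plus 25 min, room temperature / Material: human UCH37 within purified proteasomes / Technique: AMC fluorescence intensity at 355/460 nm / Buffer or medium: pH 7.4 Tris-HCl (50 mM) with ovalbumin, ATP-MgCl2, DTT / Controls: wells without proteasome as full block, compound-free enzyme plus substrate as uninhibited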
# * hit, by the source's call; . = no result shown; ! = not confirmed by another sample. Rows were chosen to be rich in hits. Some 3.6% of all compounds tested hit in one or more screens of this group.
SMILES,SENP1 inh,ATG4B inhibitor,NR3A LBD binder,NadD block,UCH37 DUB inh
Cc1ccc2nc(NC(=O)/C=C/c3ccc4c(c3)OCO4)sc2c1,-9,2,36*,16,-10
O=C(C[n+]1ccccc1)NN=Cc1ccccc1C(F)(F)F,.,.,.,.,5
Cn1c(NCc2ccco2)nc2c1c(=O)n(Cc1ccc(Cl)cc1)c(=O)n2C,-1,-4,15*,-2,2
CCCOc1ccc(-c2nn(-c3ccccc3)cc2/C=C2\SC(N)=NC2=O)cc1C,-7,-1,16*,11,-64
COc1ccc(/C=C/C(=O)NC(=S)Nc2ccc(Br)cn2)cc1,1,2,25*,4,0
CC(C)C[C@H](NC(=O)C1(c2ccccc2)CCN(C(=O)[C@H]2CSCN2C(=O)OC(C)(C)C)CC1)C(=O)O,3,0,14*,4,1
CC(=O)Nc1ccc(S(=O)(=O)Nc2ccc3nc(C)sc3c2)cc1,3,2,-2,-1,1
CC(C)(C)c1cc(C(=O)Nc2cccc3ccccc23)ccn1,2,-1,683*,-3,0
Cc1cc(C)nc(SCC(=O)NN=Cc2cccn2-c2ccc(O)cc2)n1,.,.,.,.,2
COc1ccc(NC(=O)CCC(=O)NN=Cc2ccc([N+](=O)[O-])s2)cc1,.,.,.,.,9
COc1ccc(NC(=O)c2cccc(NC(=O)c3ccccc3)c2)cc1,1,-6,-1,-7,1
CC(=O)Nc1cccc(/C(C)=N/Nc2ccc(S(=O)(=O)Nc3ccccc3C(=O)O)cc2[N+](=O)[O-])c1,2,23,14*,22,.
NC(=S)NN=Cc1ccccc1OC(=O)c1cc2ccccc2oc1=O,.,.,.,.,-67
O=[N+]([O-])c1cccc(S(=O)(=O)c2ccc(NCCOCCO)c([N+](=O)[O-])c2)c1,4,2,-51,-5,3
Cn1nc(-c2ccc(Cl)cc2)cc1NC(=O)Nc1ccccc1,2,-1,26*,-9,2
CC1=NN(c2ccccc2)C(=O)C1=Cc1ccccc1,2,.,.,5,.
Cc1cc(Br)c(OCc2ccc(C(=O)NN=C3CC4CC=CC34)cc2)c(Br)c1 (stereo not given),.,.,.,.,1
CCCc1ncc(C(O)c2cccc3ccccc23)n1C (stereo not given),4,-6,12*,-1,-1
O=C(Nc1ccc(N2CCCCC2)cc1)c1cccnc1,3,-4,0,8,29*
O=C(/C=C/c1cccc(Cl)c1)Nn1c(-c2cccs2)nc2ccccc2c1=O,-1,6,17*,14,6
O=[N+]([O-])c1ccc(N2CCCC2)cc1NC(c1ccccc1)c1ccccc1,2,-4,14*,17,10
O=C(O)c1ccc(NN=Cc2ccc3c(c2)OCO3)cc1,.,.,.,.,13
O=C1NN(c2ccccc2)C(=O)C1=Cc1ccccc1O,0,.,.,-1,.
N/C(=N\N=Cc1ccnc2ccccc12)SC1CC(=O)N(c2ccc(Br)cc2)C1=O (stereo not given),.,.,.,.,0
OC(CNCC(c1ccc(Cl)cc1Cl)c1c[nH]c2ccccc12)c1ccccc1 (stereo not given),3,33,24*,9,6
SMILES,SENP1 inh,ATG4B inhibitor,NR3A LBD binder,NadD block,UCH37 DUB inh
NC(=O)N/N=C/c1cn(-c2ccccc2)nc1-c1cccs1,1,-14,1,-3,.
CCC(C)(C)NC(=O)C(c1cccn1C)N(C(=O)Cn1nnc2ccccc21)c1ccc(OC)cc1 (stereo not given),-2,3,11*,-2,2
O=C1[C@H]2[C@@H](c3ccc(F)cc3)N3C(=O)N(c4cccc(Cl)c4)C(=O)[C@@]3(Cc3ccc(Cl)cc3)[C@H]2C(=O)N1C1CCCCC1,1,-3,0,25,4
CCOCCCNC(=O)c1ccc2c(=O)n(Cc3ccc4c(c3)OCO4)c(=S)[nH]c2c1,-1,-2,0,-6,3
CC(=NN=C1SCC(=O)N1c1ccccc1)c1ccc(C)cc1,.,.,.,.,2
Cc1sc2ncnc(N(C)Cc3cccs3)c2c1C,0,38,11*,-5,0
COc1ccc(CNc2ccc(-c3ccc(OC)cc3)nn2)cc1,1,-9,-12,-6,3
CCC(=NNC(=O)c1csc(C)c1C)c1cccs1,.,.,.,.,6
CCN1C(=O)/C(=C2\SC(=S)N(c3c(C)n(C)n(-c4ccccc4)c3=O)C2=O)c2ccccc21,1,-4,2,12,.
O=C(/C=C/c1ccccc1)Nc1ccc(NC(=O)c2cccs2)cc1,0,6,29*,6,3
CCOC(=O)c1ccc2c(c1)nc(SCC(O)=C(C#N)c1nc3ccccc3[nH]1)n2CC,.,.,.,.,-8
Oc1ccc(N=Nc2n[nH]c(-c3ccc(Cl)cc3)n2)cc1,3,0,24*,-3,8
CC(CC(=O)NCc1ccco1)=NNC(=O)COc1ccc(Cl)cc1Cl,.,.,.,.,5
O=C(CSc1nc2sc3c(c2c(=O)n1-c1ccccc1)CCCC3)NN=Cc1ccccc1C(=O)O,.,.,.,.,-67
c1ccc(CSc2ccc3nnc(-c4cccnc4)n3n2)cc1,2,-10,14*,-2,-3
COc1c(Cl)cc(Cl)cc1C(=O)Nc1ccc(NC(=O)c2cccs2)cc1,0,1,214*,2,-6
O=c1c2c3c(sc2ncn1N=Cc1ccco1)CCCC3,.,.,.,.,4
NS(=O)(=O)c1ccc(N/N=C/c2cn(-c3ccccc3)nc2-c2cccs2)cc1,-7,11,34*,7,.
COCCNC(=O)c1c(N)n(N=Cc2ccc(F)cc2)c2nc3ccccc3nc12,.,.,.,.,-340
COc1ccccc1C(=O)NC(=S)Nc1ccc(NC(=O)c2ccco2)cc1,-1,-1,-3,-7,0
Cc1ccc(NC(=O)CC2S/C(=N/N=C3CCCc4ccccc43)NC2=O)cc1 (stereo not given),.,.,.,.,5
COc1ccc(C=NNC(=O)C(C)Sc2ccccn2)cc1[N+](=O)[O-] (stereo not given),.,.,.,.,5
CCOC(=O)CC(=NNc1ncnc2ccccc12)c1ccccc1,.,.,.,.,6
Cc1nc2ccccc2c(=O)n1N=Cc1cn(-c2ccccc2)nc1-c1cccs1,.,.,.,.,1
CCOC(=O)C=c1sc(=Cc2ccc(-c3ccccc3)cc2)c(=O)n1CC(=O)NCc1ccc2c(c1)OCO2,.,.,.,.,-108
CSc1ccccc1OCc1cc(C(=O)N(C)CC2COCCO2)no1 (stereo not given),1,0,13*,-7,0
O=C(Nc1ccc(NC(=O)C2CC2)cc1)c1cccs1,-1,-10,17*,1,3
O=c1c2ccccc2c(/C=N/c2ncn[nH]2)c(O)n1Cc1ccccc1,-28,-7,15*!,-3,5
CC(=O)c1ccc(NC(=O)c2ccc3nc(-c4ccco4)c(-c4ccco4)nc3c2)cc1,-22,26,-8,93*,-20
Cn1c(=O)[nH]c(=O)c2c1nc(Br)n2CC=NNC(=O)c1ccccc1,.,.,.,.,4
